Laboratory results as given in ChEMBL document CHEMBL5370680, “Design and Biological Evaluation of Piperazine-Bearing Nitrobenzamide Hypoxia/GDEPT Prodrugs: The Discovery of CP-506” (ACS Med Chem Lett, 2023).

How the values were obtained:
HCT-116 [1] = experiment: Antiproliferative activity against human HCT-116 cells in three-dimensional cell culture multicellular layer expressing NfsA of Escherichia coli assessed as fold change in plating efficiency at 10 uM; type: functional
Procedure, shortened: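 Mixed MCLs of wild-type HCT116 with 3% NfsA_Ec-expressing cells, against 100% wild-type MCLs, exposed to 10 μM prodrug. Clonogenic plating efficiency measured. Fold change is the plating-efficiency ratio between wild-type and transfected MCLs. ≥3 independent experiments.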

[2] = Selectivity ratio of IC50 for antiproliferative activity against wild type human NCI-H1299 cells to IC50 for antiproliferative activity against human NCI-H1299 cells expressing NfsA of Escherichia coli; type: functional; details: time 4 hrs
Procedure, shortened: (§1)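 Ratio of mean IC50 in non-transfected wild-type cells to mean IC50 in the AKR1C3- or NfsA_Ec-transfected line. IC50 is from a 4 h prodrug exposure and 5 days' regrowth.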

HCT-116 [3] = experiment: Antiproliferative activity against human HCT-116 cells assessed as inhibition of cell growth incubated for 4 hrs under aerobic condition and measured after 5 days regrowth under aerobic condition; type: functional, cell-based
Procedure, shortened: (§2)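 Low-density monolayer antiproliferative assay. Cells exposed to prodrug for 4 h under aerobic or anoxic conditions, then regrown aerobically for 5 days. IC50 is the concentration giving 50% growth inhibition versus untreated controls. Mean values reported, CV <20%.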

HCT-116 [4] = experiment: Antiproliferative activity against human HCT-116 cells overexpressing cytochrome P450 oxidoreductase assessed as inhibition of cell growth incubated for 4 hrs under aerobic condition and measured after 5 days regrowth under aerobic condition; type: functional, cell-based; procedure, shortened: as §2
[5] = Octanol/water partition coefficient, log D of the compound at pH 7.4; type: physicochemical
Procedure, shortened: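 Octanol–water partition coefficient by shake-flask method at pH 7.4.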

HCT-116 [6] = experiment: Antiproliferative activity against human HCT-116 cells expressing NfsA of Escherichia coli assessed as cell growth inhibition measured after 4 hrs; type: functional; details: HCT-116, 4 h
Procedure, shortened: (§3)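 Monolayer antiproliferative assay using wild-type cells and isogenic lines transfected with AKR1C3 or E. coli NfsA. Cells exposed to prodrug for 4 h, then regrown for 5 days. IC50 is 50% growth inhibition versus untreated controls. Mean values reported, CV <20%.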

NCI-H1299 [7] = experiment: Antiproliferative activity against human NCI-H1299 cells expressing NfsA of Escherichia coli assessed as cell growth inhibition measured after 4 hrs; type: functional; details: NCI-H1299, 4 h; procedure, shortened: as §3
SiHa [8] = experiment: Antiproliferative activity against human SiHa cells assessed as inhibition of cell growth incubated for 4 hrs under aerobic condition and measured after 5 days regrowth under aerobic condition; type: functional, cell-based; procedure, shortened: as §2
HCT-116 [9] = experiment: Antiproliferative activity against human HCT-116 cells assessed as inhibition of cell growth incubated for 4 hrs under anoxic condition and measured after 5 days regrowth under aerobic condition; type: functional, cell-based; procedure, shortened: as §2
[10] = Selectivity ratio of IC50 for antiproliferative activity against wild type human HCT-116 cells to IC50 for antiproliferative activity against human HCT-116 cells expressing NfsA of Escherichia coli; type: functional; details: time 4 hrs; procedure, shortened: as §1
[11] = Selectivity ratio of IC50 for antiproliferative activity against human HCT-116 cells assessed as inhibition of cell growth under aerobic condition to IC50 for antiproliferative activity against human HCT-116 cells assessed as inhibition of cell growth under anoxic condition; type: functional
Procedure, shortened: (§4)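 Hypoxic cytotoxicity ratio is aerobic IC50 divided by anoxic IC50. Each IC50 comes from a 4 h drug exposure under aerobic or anoxic conditions, followed by 5 days' aerobic regrowth, relative to untreated controls.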

[12] = Selectivity ratio of IC50 for antiproliferative activity against human SiHa cells assessed as inhibition of cell growth under aerobic condition to IC50 for antiproliferative activity against human SiHa cells assessed as inhibition of cell growth under anoxic condition; type: functional; procedure, shortened: as §4
NCI-H1299 [13] = experiment: Antiproliferative activity against human NCI-H1299 cells expressing AKR1C3 assessed as cell growth inhibition measured after 4 hrs; type: functional, cell-based; details: NCI-H1299, 4 h; procedure, shortened: as §3
HCT-116 [14] = experiment: Antiproliferative activity against human HCT-116 cells expressing AKR1C3 assessed as cell growth inhibition measured after 4 hrs; type: functional, cell-based; details: HCT-116, 4 h; procedure, shortened: as §3
HCT-116 [15] = experiment: Antiproliferative activity against human HCT-116 cells in three-dimensional cell culture multicellular layer expressing AKR1C3 assessed as fold change in plating efficiency at 10 uM; type: functional
Procedure, shortened: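 100% AKR1C3-expressing HCT116 MCLs, against wild-type HCT116 MCLs, exposed to 10 μM prodrug. Clonogenic plating efficiency measured. Fold change is the plating-efficiency ratio between wild-type and transfected MCLs. ≥3 independent experiments.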

[16] = Selectivity ratio of IC50 for antiproliferative activity against human HCT-116 cells overexpressing cytochrome P450 oxidoreductase assessed as inhibition of cell growth under aerobic condition to IC50 for antiproliferative activity against human HCT-116 cells overexpressing cytochrome P450 oxidoreductase assessed as inhibition of cell growth under anoxic condition; type: functional; procedure, shortened: as §4
[17] = Selectivity ratio of IC50 for antiproliferative activity against wild type human NCI-H1299 cells to IC50 for antiproliferative activity against human NCI-H1299 cells expressing AKR1C3; type: functional; details: time 4 hrs; procedure, shortened: as §1
HCT-116 [18] = experiment: Antiproliferative activity against human HCT-116 cells overexpressing cytochrome P450 oxidoreductase assessed as inhibition of cell growth incubated for 4 hrs under anoxic condition and measured after 5 days regrowth under aerobic condition; type: functional, cell-based; procedure, shortened: as §2
NCI-H1299 [19] = experiment: Antiproliferative activity against wild type human NCI-H1299 cells assessed as cell growth inhibition measured after 4 hrs; type: functional, cell-based; details: NCI-H1299, 4 h; procedure, shortened: as §3
[20] = Selectivity ratio of IC50 for antiproliferative activity against wild type human HCT-116 cells to IC50 for antiproliferative activity against human HCT-116 cells expressing AKR1C3; type: functional; details: time 4 hrs; procedure, shortened: as §1
SiHa [21] = experiment: Antiproliferative activity against human SiHa cells assessed as inhibition of cell growth incubated for 4 hrs under anoxic condition and measured after 5 days regrowth under aerobic condition; type: functional, cell-based; procedure, shortened: as §2
HCT-116 [22] = experiment: Antiproliferative activity against wild type human HCT-116 cells assessed as cell growth inhibition measured after 4 hrs; type: functional, cell-based; details: HCT-116, 4 h; procedure, shortened: as §3
HCT-116 [23] = experiment: Antiproliferative activity against human HCT-116 cells in three-dimensional cell culture multicellular layers assessed as log cell killing under anoxic condition at 100 uM; type: functional
Procedure, shortened: (§5)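 HCT116 three-dimensional multicellular layers exposed to 100 μM prodrug under aerobic or anoxic conditions. Clonogenic survivors per MCL counted. Log cell kill = log CS(control) − log CS(treated). Mean of ≥3 independent experiments.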

HCT-116 [24] = experiment: Antiproliferative activity against human HCT-116 cells in three-dimensional cell culture multicellular layers assessed as log cell killing under aerobic condition at 100 uM; type: functional; procedure, shortened: as §5
[25] = Metabolic stability in mouse liver microsome assessed as half life in presence of NADPH by LC-MS/MS analysis; type: ADME; details: liver microsomes
Procedure, shortened: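 Male mouse hepatic microsomes incubated with prodrug for 30 min, with or without NADPH cofactor. Percentage of parent compound remaining tracked from triplicate incubations. Half-life estimated from this loss.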

| SMILES | fold change (FC) (HCT-116 [1]) | Ratio IC50 [2] | IC50 (HCT-116 [4]) | logD [5] | IC50 (HCT-116 [6]) | IC50 (NCI-H1299 [7]) | IC50 (SiHa [8]) | IC50 (HCT-116 [9]) | Ratio IC50 [10] | Ratio IC50 [12] | IC50 (NCI-H1299 [13]) | IC50 (HCT-116 [14]) | fold change (FC) (HCT-116 [15]) | Ratio IC50 [16] | Ratio IC50 [17] | IC50 (HCT-116 [18]) | IC50 (NCI-H1299 [19]) | Ratio IC50 [20] | IC50 (SiHa [21]) | IC50 (HCT-116 [22]) | further results |
| --- | --- | --- | --- | --- | --- | --- | --- | --- | --- | --- | --- | --- | --- | --- | --- | --- | --- | --- | --- | --- | --- |
| CS(=O)(=O)OCCN(CCBr)c1c(C(=O)NCCO)cc([N+](=O)[O-])cc1[N+](=O)[O-] | 29 | 2375 | 41 µM | 1 | 0.016 µM | 0.048 µM | 19 µM | 2.5 µM | 4125 | 7 | 7.4 µM | 1.1 µM | 100500 | 293 | 15 | 0.14 µM | 114 µM | 60 | 2.7 µM | 66 µM | IC50 (HCT-116 [3]): 38 µM; Ratio IC50 [11]: 15 |
| CCS(=O)(=O)c1cc([N+](=O)[O-])c(C(=O)N2CCN(C(C)C)CC2)cc1N(CCBr)CCBr | 351 | 73 | – | 2.5 | 0.496 µM | 0.685 µM | – | – | 131 | – | 67 µM | 70 µM | 0.9 | – | 0.7 | – | 49 µM | 0.9 | – | 65 µM | – |
| CCN1CCN(C(=O)c2cc(N(CCBr)CCOS(C)(=O)=O)c(S(=O)(=O)CC)cc2[N+](=O)[O-])CC1 | – | – | 122 µM | 1 | – | – | > 300 µM | 18 µM | – | >20 | – | – | – | 44 | – | 2.8 µM | – | – | 15 µM | – | LCK (HCT-116 [23]): 0.016; LCK (HCT-116 [24]): 2.3 |
| CN1CCN(C(=O)c2cc(N(CCBr)CCOS(C)(=O)=O)c(S(C)(=O)=O)cc2[N+](=O)[O-])CC1 | – | – | 139 µM | 0.3 | – | – | 561 µM | 23 µM | – | 12 | – | – | – | 87 | – | 1.6 µM | – | – | 47 µM | – | IC50 (HCT-116 [3]): 368 µM; LCK (HCT-116 [23]): 0.016; Ratio IC50 [11]: 16; LCK (HCT-116 [24]): 2.3 |
| CN1CCN(C(=O)c2cc(N(CCBr)CCBr)c(S(C)(=O)=O)cc2[N+](=O)[O-])CC1 | 1531 | 636 | 82 µM | 1.4 | 0.089 µM | 0.154 µM | 241 µM | 24 µM | 1146 | 15 | 102 µM | 70 µM | 1.1 | 93 | 1 | 0.88 µM | 98 µM | 1.5 | 16 µM | 102 µM | IC50 (HCT-116 [3]): 160 µM; LCK (HCT-116 [23]): 0.016; Ratio IC50 [11]: 6.6; LCK (HCT-116 [24]): 2.3 |
| CC(C)N1CCN(C(=O)c2cc(N(CCBr)CCBr)c(S(C)(=O)=O)cc2[N+](=O)[O-])CC1 | 1943 | 206 | – | 1.9 | 0.132 µM | 0.287 µM | – | – | 462 | – | 69 µM | 53 µM | 0.9 | – | 0.9 | – | 59 µM | 1.2 | – | 61 µM | – |
| CCS(=O)(=O)c1cc([N+](=O)[O-])c(C(=O)N2CCN(C)CC2)cc1N(CCBr)CCBr | 709 | 156 | – | 2.2 | 0.231 µM | 0.546 µM | – | – | 359 | – | 58 µM | 73 µM | 1.1 | – | 1.5 | – | 85 µM | 1.1 | – | 83 µM | – |
| CCN1CCN(C(=O)c2cc(N(CCBr)CCOS(C)(=O)=O)c(S(C)(=O)=O)cc2[N+](=O)[O-])CC1 [CP-506] | – | – | 112 µM | 0.6 | – | – | 459 µM | 14 µM | – | 21 | – | – | – | 93 | – | 1.2 µM | – | – | 22 µM | – | IC50 (HCT-116 [3]): 288 µM; LCK (HCT-116 [23]): 0.016; half-life [25]: 41.2 min; Ratio IC50 [11]: 21; LCK (HCT-116 [24]): 2.3 |
